# Screening data from PubChem.
# TMEM16A inh = inhibitors of mouse TMEM16A calcium-activated chloride channel. Q8BHY3. HEK293 TMEM16A/YFP iodide influx fluorescence, ionomycin. normalized B-score (activity score, 25-100; higher = stronger inhibition) at 10 µM. 310,000 tested, 1.2% active. AID 588511;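 active means ratio plate-corrected score three or more library SD toward inhibition, starting fluorescence score within five deviations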;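 further: score derived from kinetic fluorescence span divided by baseline fluorescence per well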
# Target sequence (Q8BHY3 whole entry, looked up): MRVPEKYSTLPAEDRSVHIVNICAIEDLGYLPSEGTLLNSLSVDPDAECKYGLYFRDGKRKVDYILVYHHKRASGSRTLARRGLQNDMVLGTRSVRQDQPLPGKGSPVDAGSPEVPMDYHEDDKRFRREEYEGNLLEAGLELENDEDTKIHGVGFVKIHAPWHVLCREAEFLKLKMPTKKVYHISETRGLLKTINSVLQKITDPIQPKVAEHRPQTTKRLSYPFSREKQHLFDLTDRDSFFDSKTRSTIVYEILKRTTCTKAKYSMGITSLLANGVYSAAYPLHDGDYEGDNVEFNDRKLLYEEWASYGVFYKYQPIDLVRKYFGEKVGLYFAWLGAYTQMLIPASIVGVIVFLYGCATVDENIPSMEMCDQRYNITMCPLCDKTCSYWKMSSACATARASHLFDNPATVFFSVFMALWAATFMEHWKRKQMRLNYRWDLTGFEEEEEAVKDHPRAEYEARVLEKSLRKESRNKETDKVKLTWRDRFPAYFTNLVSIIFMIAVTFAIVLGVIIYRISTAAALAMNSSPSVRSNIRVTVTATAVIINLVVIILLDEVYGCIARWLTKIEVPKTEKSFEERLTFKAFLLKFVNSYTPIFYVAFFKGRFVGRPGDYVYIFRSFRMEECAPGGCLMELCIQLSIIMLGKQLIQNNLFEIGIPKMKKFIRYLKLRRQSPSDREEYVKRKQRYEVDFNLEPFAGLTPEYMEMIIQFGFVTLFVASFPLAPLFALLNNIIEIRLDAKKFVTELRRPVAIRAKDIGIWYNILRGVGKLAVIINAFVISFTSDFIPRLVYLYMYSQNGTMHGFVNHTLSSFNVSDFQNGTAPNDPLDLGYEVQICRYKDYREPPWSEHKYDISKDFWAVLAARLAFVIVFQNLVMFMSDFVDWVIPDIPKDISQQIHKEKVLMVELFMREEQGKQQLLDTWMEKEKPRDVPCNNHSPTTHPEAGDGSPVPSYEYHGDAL
# TMEM16A act = mouse TMEM16A channel activation, primary screen; Q8BHY3; B-score at 10 µM; HEK293 TMEM16A/YFP-H148Q/I152L, iodide quench fluorescence; hits give low values; 340,000 tested, 0.3% active;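 active means fluorescence-ratio B-score plate-corrected deviation score at least 3 library SD below zero, with starting fluorescence score within 5 deviations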;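 further: channel opened by trigger with iodide after compound preincubation; score built on the fluorescence ratio of max minus min over baseline; more negative score means more quench and so TMEM16A activation or potentiation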
# CRFBP-R2 agonist = agonists of human CRF-binding protein/CRF-R2 receptor complex | HEK293 CRF-R2/CRF-BP, calcium dye fluorescence (FLIPR); percent of saturating CRF peptide response | activation, % at 13.2 µM | 350,000 tested, 0.46% active | AID 588473;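 active means activation of at least 50%, plus an integration ratio under a set limit after plate pattern correction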;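 further: plate controls were neutral control wells without compound for no effect and CRF at EC100 for full effect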
# TAAR1 agonist = human TAAR1 agonism | Q96RJ0 | CHO RD-HGA16 TAAR1, Fluo-8 calcium fluorescence; vehicle wells 0%, saturating PEA agonist 100% | activation, % at 3 µM | 360,000 tested, 0.99% active;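 active means activation above the mean activation of all test compounds in the run plus 3 SD, cut at about 38% in these data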
#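 Test system: RD-HGA16 (CHO) cells co-expressing Gα16 and hTAAR1 | Doses: Single dose, 3 µM | Schedule: 17-24 h seeding, 75 min 37 °C dye, 30 min RT | Evaluation: % activation from peak over basal fluorescence ratio, DMSO-to-PEA scaled | Technique: Kinetic Fluo-8 calcium fluorescence | Benchmarks: Low control DMSO, high control PEA (EC100)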
# CRFBP-R2 block = blocks CRF-induced signaling of the CRF-BP/CRF-R2 complex | HEK293 CRF-R2/CRF-BP, CRF-induced calcium fluorescence | inhibition, % at 11.8 µM | 350,000 tested, 0.59% active | AID 588475;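 active means inhibition of the ligand-induced calcium signal above about 50% at the single tested concentration, limit read from the data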
# TAAR1 antag = antagonists of human TAAR1; CHO RD-HGA16 TAAR1, Fluo-8 calcium fluorescence, antagonist; Q96RJ0; 360,000 tested, 1.5% active; inhibition, % at 3 µM; AID 624466;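 active means inhibition above a per-plate cutoff, the mean inhibition of test compounds on that plate plus 3 SD, cut at about 49% in these data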;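 further: 0% = DMSO plus EC80 beta-PEA response and 100% = DMSO alone without agonist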
#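 test system = CHO RD-HGA16 cells bearing hTAAR1 | replication = singlicate | controls = DMSO-only wells and EC80 β-PEA-stimulated wells | reagent = EC80 β-phenethylamine stimulus | read-out basis = percent inhibition of PEA-evoked calcium signal, max/basal emission ratio | schedule = seeding 17-24 h prior, 75-min 37 °C, 30-min RT dye loading | signal = kinetic Fluo-8 calcium fluorescence measurement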
# TAAR1 ag confirm = human TAAR1 agonism, confirmed. shares compounds with TAAR1 agonist. CHO RD-HGA16 TAAR1, Fluo-8 calcium fluorescence; scaled: DMSO 0%, maximal phenethylamine 100%. activation, % at 3 µM. 2,400 tested, 82% active;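 active means activation above a cutoff set at the run's mean compound activation plus 3 SD, cut at about 39% in these data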
# Ga16 nonsel ag = nonselective agonist in parental cells, TAAR1 agonist counter-screen | CHO-Ga16 parental, Fluo-8 calcium fluorescence; normalized to maximal ATP response, DMSO zero | AID 651787 | shares compounds with TAAR1 agonist | activation, % at 3 µM | 2,400 tested, 50% active;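 active means activation above the run cutoff, the mean activation over all tested wells plus 3 SD, cut at about 12% in these data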;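 further: 0% = DMSO wells and 100% = maximal ATP response on the peak over basal ratio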
# TAAR1 desens = human TAAR1 agonist that also desensitizes the receptor; 2,400 tested, 46% active; inhibition, % at 3 µM; shares compounds with TAAR1 agonist; CHO RD-HGA16 hTAAR1, Fluo-8 calcium, beta-PEA response inhibition; AID 651951;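 active means inhibition above the run cutoff, the mean inhibition of all test compounds plus 3 SD, cut at about 49% in these data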;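 further: beta-PEA stimulus applied at its EC80; loss of beta-PEA calcium signal after compound pretreatment read as receptor desensitization; 0% = DMSO with beta-PEA at EC80 and 100% = DMSO alone without agonist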
# Ga16 antag count = nonselective Ga16 antagonist in TAAR1 agonist counter-screen; inhibition, % at 3 µM; CHO-Ga16 ATP-induced calcium, Fluo-8 fluorescence; shares compounds with TAAR1 agonist; AID 651952; 2,400 tested, 39% active;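 active means inhibition above the plate's mean compound inhibition plus 3 SD, computed per plate, cut at about 22% in these data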;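 further: 0% = EC80 ATP with DMSO and 100% = DMSO wells without ATP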
# * marks the source's active call; other numbers are inactive results; i = inactive; nt = not tested or not shown. Compounds with a hit are over-represented: about 3.9% of the library has one in this group of screens.
SMILES,TMEM16A inh,TMEM16A act,CRFBP-R2 agonist,TAAR1 agonist,CRFBP-R2 block,TAAR1 antag,TAAR1 ag confirm,Ga16 nonsel ag,TAAR1 desens,Ga16 antag count
O=C(NNC(=S)NC(=O)c1ccccc1)c1ccc([N+](=O)[O-])cc1,i,i,40,64*,21,27,70*,46*,19,22*
CCn1c2ccccc2c2cc(/C=N/NC(=O)c3ccc(O)cc3)ccc21,i,i,10,47*,-26,30,47*,2,29,13
O=C(NCCc1c[nH]c2ccccc12)c1cnc2n(c1=O)CCS2,i,i,1,2,1,-2,nt,nt,nt,nt
Cc1ccc(S(=O)(=O)N2CCN(Cc3csc(C)n3)CC2)cc1,i,i,0,0,-6,-13,nt,nt,nt,nt
CCCCN(C(=O)NCCCCCCNC(=O)N(CCCC)C1CCS(=O)(=O)C1)C1CCS(=O)(=O)C1 (stereo unspecified),i,i,0,2,1,-8,nt,nt,nt,nt
COc1cccc(-c2c(C(=O)N/N=C(\C)c3cccs3)nnn2-c2nonc2N)c1,i,i,41,140*,-118,87*,115*,84*,78*,28*
CCOC(=O)[C@]12CCCC=C1N(Cc1ccc3c(c1)OCO3)C(=O)[C@H](CC(=O)N1CCC(c3ccccc3)CC1)C2,nt,nt,nt,0,nt,6,nt,nt,nt,nt
CCOc1cc2c(C#N)c(N3CCNCC3)nc(N)c2c(N)n1,i,i,2,61*,14,54*,83*,3,81*,12
CCOc1cccc(/C=N/NC(=S)Nc2ccccc2[N+](=O)[O-])c1O,i,i,1,5,6,14,nt,nt,nt,nt
O=C(NC(=S)NNC(=O)c1ccccc1O)c1ccc(F)cc1,i,i,32,90*,11,21,55*,58*,20,22*
COC(=O)C1=C(C)N(Cc2cccc(C(F)(F)F)c2)C(=NCc2ccc3c(c2)OCO3)NC1c1cccc(C(F)(F)F)c1 (stereo unspecified),nt,nt,nt,40*,nt,34,36,13*,25,33*
COc1cc(/C=C2/C(=O)c3cccc([N+](=O)[O-])c3C2=O)c(Br)cc1O,25*,i,6,50*,39,26,37,28*,42,46*
CC1(c2ccc(OC(F)F)cc2)NC(=O)N(CC(=O)Nc2ccc3c(c2)OCO3)C1=O (stereo unspecified),i,-5.9*,122*,110*,-56,51*,107*,73*,87*,62*
Cc1ccc(CN2CCN(Cc3ccc4cccc(F)c4n3)CC2CCO)cc1 (stereo unspecified),i,i,2,0,-12,-8,nt,nt,nt,nt
O=C(NCc1ccccc1)C1(C(F)(F)F)C/C(=C/CCO)CCCO1 (stereo unspecified),i,i,-1,10,5,7,nt,nt,nt,nt
Cc1ccsc1/C=N/NC(=O)Cn1nc(C)c([N+](=O)[O-])c1C,i,i,0,45*,-2,-6,72*,0,55*,6
COc1cccc(Nc2ncnc3ccccc23)c1,i,i,-1,10,10,-24,nt,nt,nt,nt
COc1ccc(C(C(=O)NCC2CCCO2)N(C(=O)Cn2nnc3ccccc32)c2ccccc2C(C)=O)cc1OC (stereo unspecified),i,i,-1,1,-9,0,nt,nt,nt,nt
COc1cc2nc(Nc3ccc(C)c(Cl)c3)nc(N)c2cc1OC,i,i,-1,5,-7,7,nt,nt,nt,nt
COc1ccc(-c2cc(C(=O)NCC(C)C)no2)cc1,i,i,5,72*,-4,42,-1,2,77*,20
O=C(CSc1nc2ccccc2c(=O)n1Cc1ccco1)NCc1ccccc1,i,i,34,-3,-35,0,nt,nt,nt,nt
CC(C)c1ccc(NC(=O)CN2C(=O)NC3(CCCC3)C2=O)cc1,i,i,-2,8,-8,-4,nt,nt,nt,nt
O=C(COc1ccccc1)NC(=S)Nc1cccc2cc(O)ccc12,i,i,12,72*,-30,45,67*,24*,49*,29*
Cc1csc(=O)n1CCC(=O)OCC(=O)Nc1cccc(C#N)c1,i,i,0,2,-1,7,nt,nt,nt,nt
COC(=O)C1=C(C)N(Cc2ccc(C(F)(F)F)cc2)C(=NCc2ccccc2)NC1c1cccc(F)c1 (stereo unspecified),nt,nt,nt,40*,nt,66*,30,18*,48,39*
SMILES,TMEM16A inh,TMEM16A act,CRFBP-R2 agonist,TAAR1 agonist,CRFBP-R2 block,TAAR1 antag,TAAR1 ag confirm,Ga16 nonsel ag,TAAR1 desens,Ga16 antag count
COc1cccc(NC(=O)Cn2nnc(C(=O)Nc3ccccc3)c2N)c1,i,i,0,8,6,-10,nt,nt,nt,nt
O=C1c2cccc3c(O)ccc(c23)C(=O)N1Cc1ccccc1,i,i,248,367*,-196,107*,115*,179*,82*,88*
CC1Cc2ccccc2N1C(=O)CN1C(=O)NC(C)(c2ccc3c(c2)OCCO3)C1=O (stereo unspecified),i,i,1,53*,-36,-5,43*,9,4,9
Cc1nc(N2CCOCC2)[nH]c(=O)c1C(O)C(Cl)(Cl)Cl (stereo unspecified),i,i,1,15,-4,-17,nt,nt,nt,nt
CCCn1c(NC(=O)C2COc3ccccc3O2)nc2ccccc21 (stereo unspecified),i,i,0,51*,32,49*,7,2,8,18
CCOC(=O)c1ccc(NC(=O)COc2ccccc2CNCCc2ccccc2)cc1,i,i,13,81*,-64,36,111*,23*,85*,27*
Cc1ccc(C(C)C)c(OCC(=O)NNC(=O)Cc2ccc(S(=O)(=O)N3CCOCC3)s2)c1,nt,i,1,6,1,11,nt,nt,nt,nt
CCCCN(CCCC)c1ccc(C(=O)c2ccccc2C(=O)O)c(O)c1,i,i,-1,107*,-11,92*,38*,39*,64*,57*
NCCCCCc1nnc(SCc2ccc(Cl)c(Cl)c2)o1,i,i,1,50*,-17,3,62*,6,31,5
